CAL PDZ FP-1 – untagged CAL PDZ binding inhibitors, primary screen, biochemical, fluorescence polarization, HTS; Golgi-associated PDZ and coiled-coil motif-containing protein (Homo sapiens), Q9HD26; inhibition, % at 24.9 µM; purified CAL PDZ, TMR-peptide fluorescence polarization, 1 h; 300,000 compounds, 0.92% hits; AID 602252, 2012;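 active = mean inhibition of at least 30% with at least half of replicates also reaching 30%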;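 note: 0% = DMSO neutral control and 100% = excess unlabeled competitor peptide PRC23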
PDI inh – inhibitors of human PDI, primary screen, biochemical, turbidity, single point, plate reader; Protein disulfide-isomerase (Homo sapiens), P07237; PDI insulin aggregation turbidity, A650, 90 min; inhibition, % at 10 µM; 350,000 compounds, 0.052% hits; AID 588391, 2011;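 active = mean inhibition across replicates of 30% or more, whatever share of single replicates reach that level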
ERAP1 inh – human ERAP1 aminopeptidase inhibitors, primary screen, biochemical, single point, plate reader. inhibition, % at 10.7 µM. AID 652197, 2013. recombinant ERAP1, Leu-AMC fluorescence, 60 min. 340,000 compounds, 0.15% hits;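 active = mean replicate inhibition of at least 30%, or all replicates individually reaching that 30% level; inactive = mean below 30% and not every replicate reaching it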;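 note: 0% = neutral control wells and 100% = L-leucinethiol positive control wells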
ERp5 block – inhibitors of ERp5-driven insulin aggregation, primary screen, biochemical, turbidity, absorbance 650 nm, single point; 90 min; inhibition, % at 9.99 µM; 350,000 compounds, 0.05% hits; AID 651711, 2012;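 active = mean replicate inhibition above about 25%, with every replicate also reaching it, limit read from the data, passing the limit was not always enough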
Rin1 Abl inh – inhibitors of Rin1-Abl protein binding, primary screen, biochemical, TR-FRET; AID 588664, 2011; Tyrosine-protein kinase ABL1 (Homo sapiens) + Ras and Rab interactor 1 (Homo sapiens), …; inhibition, % at 7.35 µM; 360,000 compounds, 0.4% hits; in the data active = inhibition above about 5%, passing the limit was not always enough
CAL PDZ FP-2 – CAL PDZ peptide-binding inhibitors, primary screen, biochemical, fluorescence polarization, Cer-tagged CAL PDZ, HTS | Golgi-associated PDZ and coiled-coil motif-containing protein (Homo sapiens), Q9HD26 | purified CAL PDZ, TMR-peptide fluorescence polarization, 1 h | inhibition, % at 20 µM | 330,000 compounds, 0.02% hits | AID 504414, 2011;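 active = highest replicate inhibition of at least 40%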;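 note: plate controls were DMSO neutral control wells for no effect and unlabeled competitor peptide control wells for full effect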
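Test system: tagged CAL PDZ domain / Buffer or medium: sodium phosphate/NaCl buffer pH 7.4 with TCEP, IgG, Thesit / Reagent: TMR-labelled reporter peptide T*-PRC34 bound in PDZ groove / Compound dosing: single point, 20 µM / Schedule: 1 h incubation at room temperature before polarization reading / Technique: fluorescence polarization (mP) / Benchmarks: unlabelled peptide, DMSO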
* = called active by the depositor; . = no result given. An excerpt weighted towards active compounds, which were near 1.1% of everything screened.

SMILES	CAL PDZ FP-1	PDI inh	ERAP1 inh	ERp5 block	Rin1 Abl inh	CAL PDZ FP-2
COc1cccc(S(=O)(=O)N[C@@H]2CC[C@@H](CC(=O)NC3CCC3)O[C@H]2CO)c1	.	.	1	1	.	.
CCC(=O)N1CC2(C1)[C@H](c1ccc(-c3ccc(F)cc3)cc1)[C@H](CO)N2C(C)=O	.	.	0	7	.	.
C[C@@H]1CN([C@@H](C)CO)C(=O)c2cc(NC(=O)NC3CCCCC3)ccc2O[C@@H](C)CCCCO[C@@H]1CN(C)S(=O)(=O)c1cn(C)cn1	.	.	-4	0	.	.
C[C@@H]1CN([C@@H](C)CO)C(=O)c2cc(NS(=O)(=O)c3cccs3)ccc2O[C@@H](C)CCCCO[C@@H]1CN(C)C(=O)Nc1ccc(C(F)(F)F)cc1	.	.	0	3	.	.
Cc1ccc(C2N(c3ccccc3)C(=O)N3CCCN23)cc1 (centres undefined)	0	0	-4	1	0	-3
CN(C)c1cccc(C(=O)NC2CCCc3ccccc32)c1 (centres undefined)	59*	8	-2	-3	-1	-1
CC(C)(C)C(=O)O/N=C(\N)Cc1ccc(-c2csnn2)cc1	61*	4	-8	6	2	-1
CC(C)Oc1ccc2nnnn2n1	130*	0	1	-2	0	.
Cc1nc(CCNC(=O)C2CCC(=O)N(CCc3cccc(F)c3)C2)sc1C (centres undefined)	15	-11	-1	-1	-3	0
Cc1cc2occ(CC(=O)NNC(=O)c3ccccc3)c2cc1C	0	5	1	66*	-3	-1
Cc1n[nH]c(=O)c2c(NC(=O)CSc3nnnn3-c3ccc(O)cc3)oc(C)c12	-5	43*	2	-10	-1	-1
CCCCn1c(N)c(N(CCOC)C(=O)c2cc(-c3ccc(OC)c(OC)c3)nc3ccccc23)c(=O)[nH]c1=O	-4	3	37*	5	1	0
COc1ccc(-c2nn(-c3ccccc3)cc2/C=C/C(=O)N2CCOCC2)cc1OC	53*	4	13	4	1	-1
CCc1c(C)c2cc(Cl)c(O)c(CN3CCCC3)c2oc1=O	-4	-1	36*	-1	2	.
CCCn1cnc2c(SCCc3ccccc3)nc(N)nc21	54*	-6	-2	0	1	.
C[C@H]1CCCCO[C@H](CN(C)S(=O)(=O)c2ccc(Cl)cc2)[C@@H](C)CN([C@@H](C)CO)C(=O)c2cc(NC(=O)CCC(F)(F)F)ccc2O1	.	.	0	1	.	.
Cc1cc(C)c2c3c(sc2n1)C(=O)N(c1ccccc1C)CC(=O)N3	74*	3	-4	3	-20	-1
COc1ccc(-c2nn(CCC#N)cc2/C=N/O)cc1	-2	5	2	-1	-3	0
O=C(NCCCN1CCCC1=O)c1cc2c(s1)CCCCC2	80*	-2	-5	0	0	.
COc1ccc(C(=O)Nc2ccccc2C(=O)Nc2ccccn2)cc1	-5	1	1	0	2	-3
CCc1noc(C)c1C(=O)Nc1ncc(C)s1	35*	1	.	.	2	-3
Nc1c2ccccc2nc2ccccc12	-5	-3	61*	2	-9	-5
C[C@]12c3[nH]c4cc(-c5ccco5)ccc4c3CCN1C(=O)[C@@H](CC(=O)NCCc1ccccn1)C[C@@H]2C(=O)N1CCCCC1	-2	2	.	-4	2	0
O=S(=O)(c1ccc2c(c1)CCCN2)N1CCCC1	58*	-5	0	1	0	0
Cc1ccc(S(=O)(=O)N=Nc2c(O)[nH]c3ccccc23)cc1	32*	2	.	.	-1	-1
O=C(CSc1nnc(-c2c[nH]c3ccccc23)o1)NCC1CCCO1 (centres undefined)	44*	22	1	9	0	-1
COc1ccccc1NC(=O)Nc1ccnn1Cc1cccs1	57*	11	.	.	-4	-1
C[C@@H]1CN([C@@H](C)CO)S(=O)(=O)c2ccc(-c3cccnc3)cc2O[C@@H]1CN(C)C(=O)CN(C)C	.	.	0	0	.	.
O=C(c1cccc(F)c1)N1CC[C@H]2[C@H](CO)Nc3ccc(-c4ccc(F)cc4)cc3[C@H]21	.	.	1	-2	.	.
